Reference: PubChem BioAssay AID504382 (The Scripps Research Institute Molecular Screening Center, 2011)
The campaign covered roughly 2,500 compounds. About 460 (18%) were called active.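 How the source made its calls: active means mean activation above a cutoff of low control average plus 3 SD from the earlier screen (cut at about 12% in these data); inactive means the rest.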 The list is a sample of the results.

assay: compound fluorescence interference without thin filaments, confirmation, artefact control for cardiac RTF calcium sensitizer project, biochemical (AID 504382); conditions: IANBD fluorescence interference counterscreen, buffer, EC20 Ca2+; at 7.2 µM; active compounds read high; scaled: EC20 calcium 0, EC100 calcium 100
How it was run: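 Medium: MOPS/KCl/MgCl2/EGTA/NTA/DTT buffer, pH 7.2 | Reagent: EC20 calcium, 0.472 mM | Compound dosing: 7.2 µM single dose | Times: 15 min compound exposure at 25 °C | Signal: Fluorescence, 480/540 nm | Measure: Interference relative to controls | Repeats: Triplicate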

SMILES	fluorescence artifact activation
CN(C)C(CNC(=O)CSc1nc2ccccc2c(=O)n1Cc1ccco1)c1ccccc1 (stereo not given)	-0.06% (inactive)
COc1ccc(CCNC(=O)COC(=O)c2cc(=O)[nH]c3ccccc23)cc1	15.4% (active)
COc1ccc2nc3ccccc3nc2c1NC(=O)c1ccc(Cl)cc1Cl	0.06% (inactive)
CC1(C)CC(=O)C2=C(C1)OC(N)=C(C#N)[C@@H]2c1ccccc1[N+](=O)[O-]	7.58% (inactive)
COc1cc(/C=C(\C#N)C(=O)c2c[nH]c3ccccc23)cc(OC)c1O	0.14% (inactive)
CCCN1C(=O)c2cccc3c(N4CCCCC4)ccc(c23)C1=O	0.47% (inactive)
CCCN1CCc2c(sc(NC(=S)NC(=O)c3ccccc3)c2C#N)C1	11.1% (inactive)
Cc1ccc(NC(=O)CN(C)c2ccc(S(=O)(=O)N3CCCC3)cn2)cc1	18.6% (active)
CN(C)CCN(C)Cc1c2ccccc2c(CN(C)CCN(C)C)c2ccccc12	8.32% (inactive)
COC(=O)C1(C)NC(c2ccc(C)cc2)C2C(=O)N(c3ccc(F)cc3)C(=O)C21 (stereo not given)	3.94% (inactive)
COc1cc(C(=O)Nc2ccc(Cl)c(C(F)(F)F)c2)cc(OC)c1OC	0.1% (inactive)
COc1ccc(CNS(=O)(=O)c2cc(-c3cc(C)no3)ccc2OC)cc1OC	2.41% (inactive)
Cc1ncoc1C(=O)N1CCc2c([nH]c3ccccc23)C1C(C)(C)C (stereo not given)	0.21% (inactive)
N#C/C(=C\c1ccc(N2CCOCC2)o1)C(=O)N1CCOCC1	0.05% (inactive)
NC(=O)NC(Cc1ccccc1)C(=O)NCC1(N2CCCCC2)CCCCC1 (stereo not given)	7.54% (inactive)
N#Cc1c(NC(=O)/C=C/C(=O)O)sc2c1CCN(Cc1ccccc1)C2	0.08% (inactive)
C=C1CCN(C(CC(C)C)C(=O)OC)S(=O)(=O)c2ccccc21 (stereo not given)	0.08% (inactive)
Cc1ccc(NC2OC(C(O)CO)C(O)C2O)cc1[N+](=O)[O-] (stereo not given)	5.79% (inactive)
O=C(C1=NN(c2ccccc2)C2C(=O)N(c3ccccc3)C(=O)C12)c1ccccc1 (stereo not given)	-0.1% (inactive)
Cc1cc(=O)oc2cc(OCC(=O)OCC(=O)NC(C)C)ccc12	-0.02% (inactive)
C=CCN1C(=O)c2ccccc2NC1c1cc(Br)cs1 (stereo not given)	7.88% (inactive)
COC(=O)c1cc(-c2cccc(OC)c2)n[nH]1	1.23% (inactive)
CCCCOc1ccc(C2OC34CCCCC3C(C#N)(C#N)C2(C#N)C(=N)O4)cc1 (stereo not given)	0.1% (inactive)

SMILES	fluorescence artifact activation
COC(=O)CCCCCN1C(=O)/C(=C\c2ccncc2)SC1=S	-0.01% (inactive)
CC1(c2ccc(OC(F)F)cc2)NC(=O)N(CC(=O)Nc2ccc(F)cc2)C1=O (stereo not given)	0% (inactive)
Cc1nnc(SCC(=O)NC(C)(C)C)n1C1CCCCC1	10.9% (inactive)
COc1ccc(CCNC(=O)c2ccccc2OCc2c(C)noc2C)cc1	-0.02% (inactive)
C=CCn1c(=O)[nH]c2nc3cc(N=CN(C)C)c(C)cc3nc2c1=O	16.2% (active)
CCN(CC)c1ccc(/C=C(\C#N)C(=O)NCc2ccccc2)cc1	13.8% (active)
CCOC(=O)C(C)Sc1nnc(Cc2cc(=O)[nH]c(=O)[nH]2)n1-c1ccc(Cl)cc1 (stereo not given)	0.21% (inactive)
CCCc1ccc(OCc2ccc(C(=O)NN)o2)c(OC)c1	-0.08% (inactive)
CC(C)c1ccc(NS(=O)(=O)c2cccc3cccnc23)cc1	168% (active)
CCC(Oc1cc(Cl)ccc1Cl)C(=O)NNC(=O)CCC(=O)O (stereo not given)	0.03% (inactive)
CCOc1ccc(N(C(=O)CNC(=O)c2ccco2)C(C(=O)NC2CCCC2)c2ccncc2)cc1 (stereo not given)	0.08% (inactive)
CC(C)NC(=O)/C(C#N)=C/c1ccc(N(C)C)o1	0.18% (inactive)
Cc1cc(S(=O)(=O)N2CCCC(C(=O)Nc3ccc(C(=O)O)cc3)C2)ccc1Cl (stereo not given)	1.39% (inactive)
O=C(NCCCN1CCOCC1)C(=O)NCc1ccco1	0.11% (inactive)
O=C(NCC(=O)N(CC1CCCO1)C1(C(=O)NC2CCCCC2)CCCCC1)c1ccccc1 (stereo not given)	-0.09% (inactive)
Cc1ccc(NC(=O)COC(=O)/C=C/c2c(C)nn(-c3ccc(F)cc3)c2Cl)cc1F	0.01% (inactive)
CN(C)c1ccc(/C=C2\C(=N)N3N=C(CC(=O)N4CCCCC4)SC3=NC2=O)cc1	11.2% (inactive)
O=C(CCC1CCCN(C(=O)C2=CCCC2)C1)N1CCN(c2ccccn2)CC1 (stereo not given)	-0.04% (inactive)
Cc1cccc(/C=C2/SC(=O)N(Cc3ccccc3)C2=O)n1	15.4% (active)
N/C(COc1cc(Cl)cc(Cl)c1)=N\O	21.9% (active)
O=C(O)c1cc(NCc2ccc(F)cc2)ccc1N1CCOCC1	18.7% (active)
C/C(N)=C(/C#N)C(=O)CSc1n[nH]c(-c2cccs2)n1	0.14% (inactive)
